Experimental data reported in ChEMBL document CHEMBL1138217, “Rapid discovery and structure-activity profiling of novel inhibitors of human immunodeficiency virus type 1 protease enabled by the copper(I)-catalyzed synthesis of 1,2,3-triazoles and their further functionalization” (J Med Chem, 2006).

What was measured:
[1] = target: Human immunodeficiency virus type 1 protease (Human immunodeficiency virus 1, UniProt Q72874); assay: Inhibition of HIV1 protease
How it was run: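 HIV-1 protease (SF-2-WTQ7K-Pr construct for the isolated inhibitors) at 20 µg/mL with 50 µM fluorogenic substrate Abz-Thr-Ile-Nle/Phe-(p-NO2)Gln-Arg-NH2, in 0.1 M MES, 0.2 M NaCl, pH 5.25, 5% (v/v) glycerol. Crude mixtures were screened at 5 µM as percent inhibition.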

[2] = target: Human immunodeficiency virus type 1 protease (Human immunodeficiency virus 1) (UniProt Q72874); assay: Inhibition of HIV1 protease at 5 uM
How it was run: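 Crude click-reaction DMSO mixtures (azide-alkyne, CuSO4 with copper turning, 1:1 tBuOH/H2O, 50 °C, 5 days) diluted to 5 µM in 0.1 M MES, 0.2 M NaCl, pH 5.25, 5% glycerol; HIV-1 protease 20 µg/mL plus fluorogenic substrate 50 µM added; fluorescence read directly in microplate; percent inhibition; TL-3 100 nM positive control.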

| SMILES | Ki [1] [nM] | inhibition [2] [%] | IC50 [1] [nM] |
| --- | --- | --- | --- |
| Cc1ccc(Cl)cc1N1CCN(Cc2cn([C@@H](Cc3ccccc3)[C@H](Cc3ccccc3)NC(=O)OC3CCCC3)nn2)CC1 | 23 | 94 | – |
| Cc1ccc(Cl)cc1N1CCN(Cc2cn([C@@H](Cc3ccccc3)[C@H](Cc3ccccc3)NC(=O)O[C@@H]3CCOC3)nn2)CC1 | 83 | 71 | – |
| Cc1ccc(Cl)cc1N1CCN(Cc2cn([C@@H](Cc3ccccc3)[C@H](Cc3ccccc3)NC(=O)CC3CCCC3)nn2)CC1 | > 2500 | 28 | – |
| Cc1ccc(C)c(N2CCN(Cc3cn([C@@H](Cc4ccccc4)[C@H](Cc4ccccc4)NC(=O)OC4CCCC4)nn3)CC2)c1 | 32 | 94 | > 25000 |
| CC[C@@H](O)c1c(CN2CCN(c3cc(C)ccc3C)CC2)nnn1[C@@H](Cc1ccccc1)[C@H](Cc1ccccc1)NC(=O)OC1CCCC1 | 42 | – | – |
| CC(C)C[C@H](NC(=O)OC1CCCC1)[C@H](Cc1ccccc1)n1cc(CN2CCN(c3cccc(C(F)(F)F)c3)CC2)nn1 | 86 | 50 | – |
| Cc1ccc(Cl)cc1N1CCN(Cc2nnn([C@@H](Cc3ccccc3)[C@H](Cc3ccccc3)NC(=O)OC3CCCC3)c2CO)CC1 | 8 | – | – |
| Cc1ccc(Cl)cc1N1CCN(Cc2nnn([C@@H](Cc3ccccc3)[C@H](Cc3ccccc3)NC(=O)OC3CCCC3)c2[C@H](C)O)CC1 | 21 | – | – |
| Cc1ccc(Cl)cc1N1CCN(Cc2nnn([C@@H](Cc3ccccc3)[C@H](Cc3ccccc3)NC(=O)OC3CCCC3)c2[C@@H](C)O)CC1 | 28 | – | – |
